In ChEMBL document CHEMBL1123363, “(5-Amino-1,3-dimethyl-1H-pyrazol-4-yl)(2-fluorophenyl)methanones . A series of novel potential antipsychotic agents” (J Med Chem, 1986):

Tests used:
Rattus norvegicus = assay: Compound was tested for its affect on the accumulation of the dopamine metabolite homovanillic acid (HAV) in the rat striatum at 83 mg/kg dose after peroral administration; type: functional; details: route oral
Procedure, shortened: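 Male Long–Evans rats were dosed orally and decapitated 2 h later. Striatal HVA was isolated on Sephadex G-10 and measured spectrofluorometrically, expressed as % control ± SEM.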

[1] = molecular target: T1, Adrenergic receptor alpha-1 (Rattus norvegicus, UniProt P15823+P23944+P43140); assay: Binding affinity against lpha-1 adrenergic receptor using [3H]- WB-4101; type: protein assay
T1 sequence (P15823 whole entry): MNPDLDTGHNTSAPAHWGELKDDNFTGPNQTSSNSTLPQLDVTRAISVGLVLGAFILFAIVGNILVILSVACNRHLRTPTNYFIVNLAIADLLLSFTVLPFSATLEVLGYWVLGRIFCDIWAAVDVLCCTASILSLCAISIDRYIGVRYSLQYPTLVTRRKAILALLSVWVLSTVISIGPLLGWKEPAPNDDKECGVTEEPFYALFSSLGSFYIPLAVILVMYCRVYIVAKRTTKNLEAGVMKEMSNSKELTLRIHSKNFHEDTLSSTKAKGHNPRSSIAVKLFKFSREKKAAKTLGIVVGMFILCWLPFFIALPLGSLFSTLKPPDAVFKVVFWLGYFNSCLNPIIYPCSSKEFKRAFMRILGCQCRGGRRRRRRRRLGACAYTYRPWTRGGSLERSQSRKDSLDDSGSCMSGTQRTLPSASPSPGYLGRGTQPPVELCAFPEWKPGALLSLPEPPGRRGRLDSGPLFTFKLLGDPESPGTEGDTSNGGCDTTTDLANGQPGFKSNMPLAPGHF
T1 sequence (P23944 whole entry): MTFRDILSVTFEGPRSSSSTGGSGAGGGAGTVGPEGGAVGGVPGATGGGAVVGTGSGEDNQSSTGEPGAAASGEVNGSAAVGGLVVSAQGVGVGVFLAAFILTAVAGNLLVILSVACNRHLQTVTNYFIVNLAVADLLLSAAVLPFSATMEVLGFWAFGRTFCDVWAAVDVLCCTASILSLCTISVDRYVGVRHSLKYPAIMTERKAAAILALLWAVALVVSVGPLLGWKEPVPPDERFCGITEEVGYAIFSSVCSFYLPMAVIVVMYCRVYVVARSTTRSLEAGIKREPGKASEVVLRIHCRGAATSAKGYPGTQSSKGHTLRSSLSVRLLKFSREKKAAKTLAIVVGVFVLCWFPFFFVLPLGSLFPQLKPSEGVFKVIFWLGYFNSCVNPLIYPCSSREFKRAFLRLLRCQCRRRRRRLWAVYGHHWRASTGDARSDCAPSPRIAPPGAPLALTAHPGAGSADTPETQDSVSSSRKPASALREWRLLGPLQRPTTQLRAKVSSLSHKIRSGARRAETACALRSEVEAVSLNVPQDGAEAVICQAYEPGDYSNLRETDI
T1 sequence (P43140 whole entry): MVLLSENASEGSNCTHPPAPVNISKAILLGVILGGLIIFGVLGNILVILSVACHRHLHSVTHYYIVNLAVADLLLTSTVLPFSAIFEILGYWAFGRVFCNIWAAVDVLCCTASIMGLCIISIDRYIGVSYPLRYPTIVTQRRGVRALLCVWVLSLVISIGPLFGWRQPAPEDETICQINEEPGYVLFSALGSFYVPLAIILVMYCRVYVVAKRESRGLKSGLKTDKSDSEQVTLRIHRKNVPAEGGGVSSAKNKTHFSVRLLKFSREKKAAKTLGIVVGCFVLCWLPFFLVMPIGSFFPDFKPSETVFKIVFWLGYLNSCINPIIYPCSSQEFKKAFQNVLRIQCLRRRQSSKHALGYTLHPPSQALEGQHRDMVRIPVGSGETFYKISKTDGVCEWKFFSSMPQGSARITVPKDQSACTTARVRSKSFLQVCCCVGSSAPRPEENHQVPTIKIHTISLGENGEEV
Procedure, shortened: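 α1-Adrenergic binding in rat frontal cerebral cortex membranes (male Long-Evans, 150–250 g) with [3H]WB4101 at 0.5 nM final. (-)-Norepinephrine at 100 μM final was the reference standard. IC50 from four or five concentrations by nonlinear curve fitting.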

CCN(CC)CC(=O)Nc1c(C(=O)c2ccccc2F)c(C)nn1C
Control (Rattus norvegicus): 102.1% | IC50 [1]: > 10 µM
